PP1 counter – PP1-alpha (human) inhibition in PP5 counter-screen | P62136 | purified PP1alpha, OMFP fluorescence | inhibition, % at 6.7 µM | actives 0.9% (n = 320,000) | AID 2235;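 active means inhibition above the mean inhibition of all tested compounds plus 3 SD, computed separately for each screening campaign, cut at about 15% in these data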
TDP2 inh – TDP2 (human) inhibition, absorbance primary screen; inhibition, % at 12.8 µM; recombinant TDP2, T5PNP hydrolysis, p-nitrophenol absorbance 415 nm; actives 0.34% (n = 370,000); O95551;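 active means inhibition above the mean of all tested compounds plus 3 SD, set per campaign, cut at about 25% in these data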;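 further: 0% = DMSO with enzyme and 100% = buffer with substrate but no TDP2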
Target sequence (O95551 whole entry, looked up): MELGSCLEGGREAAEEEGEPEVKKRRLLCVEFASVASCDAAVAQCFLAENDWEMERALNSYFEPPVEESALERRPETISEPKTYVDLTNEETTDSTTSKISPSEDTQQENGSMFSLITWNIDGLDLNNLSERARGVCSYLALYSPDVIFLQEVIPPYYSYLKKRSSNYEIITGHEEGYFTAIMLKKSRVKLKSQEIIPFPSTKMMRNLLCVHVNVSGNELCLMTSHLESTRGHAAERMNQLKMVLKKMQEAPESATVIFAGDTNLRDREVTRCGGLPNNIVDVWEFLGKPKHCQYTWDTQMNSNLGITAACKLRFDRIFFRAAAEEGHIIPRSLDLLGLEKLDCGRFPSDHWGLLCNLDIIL
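Material: recombinant human TDP2; quantity: TDP2 enzyme at 120 nM final; medium: Tris-HCl pH 7.5 with MgCl2; compound: single concentration, 12.8 µM nominal, with 1% DMSO; incubation: 2 h enzyme incubation at 37 °C; signal: epi absorbance; measure: percent inhibition; benchmarks: high control without enzyme, low control DMSO plus TDP2; repeats: singlicate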
PP5 inh – blocks human protein phosphatase 5 activity; actives 0.18% (n = 320,000); AID 1987; purified PP5c, OMFP substrate fluorescence; inhibition, % at 6.7 µM;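 active means inhibition above the campaign's mean inhibition across all tested compounds plus 3 SD, cut at about 9.5% in these data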;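 further: 0% = DMSO only and 100% = 100 µM cantharidin control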
GSTO1 inh – counter-screen for RBBP9 inhibitors: inhibitors of human GSTO1. P78417. recombinant GSTO1, activity-based probe fluorescence polarization. inhibition, % at 5.96 µM. actives 1.1% (n = 300,000). AID 1974;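 active means inhibition above the campaign mean inhibition plus 3 SD, cut at about 35% in these data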;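 further: 0% = GSTO1-1 with DMSO and 100% = wells lacking GSTO1-1 enzyme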
Target sequence (P78417 whole entry, looked up): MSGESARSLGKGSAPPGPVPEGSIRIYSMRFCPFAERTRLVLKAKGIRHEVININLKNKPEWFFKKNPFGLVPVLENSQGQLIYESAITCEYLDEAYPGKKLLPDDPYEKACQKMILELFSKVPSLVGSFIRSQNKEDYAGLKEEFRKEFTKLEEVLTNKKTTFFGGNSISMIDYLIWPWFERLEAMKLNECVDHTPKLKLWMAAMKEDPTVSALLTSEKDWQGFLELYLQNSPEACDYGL
Apaf-1 inh – blocks human Apaf-1 apoptosome activity. actives 0.71% (n = 330,000). O14727. AID 489030. inhibition, % at 20 µM. reconstituted apoptosome caspase-3 activity, DEVD-Rh110 fluorescence; active means inhibition of at least 40% at 20 µM;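 further: plate controls were DMSO wells for no effect and DEVD-CHO caspase inhibitor wells for full effect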
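detection = Rh110 fluorescence intensity | test system = biochemical Apaf-1 apoptosome reconstitution | also added = cytochrome c and DEVD-Rh110 substrate | schedule = 30 min plus 50 min, RT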
PP1 confirm – human PP1 phosphatase inhibition, confirmation | shares compounds with PP1 counter | purified PP1alpha, OMFP substrate fluorescence | inhibition, % at 6.7 µM | actives 52% (n = 1,900);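 active means mean PP1 inhibition above a set limit taken from the earlier primary screen, cut at about 15% in these data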
PP5 inh counter – counter-screen for PP1 inhibitors: human PP5 phosphatase inhibition. shares compounds with PP1 counter. purified PP5c, OMFP fluorescence. inhibition, % at 6.7 µM. actives 4% (n = 1,900). AID 2360;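 active means mean PP5 inhibition over triplicate wells above about 9.5% taken from the earlier PP1 screen, limit read from the data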
* marks the source's active call; other numbers are inactive results; · = no result shown. Rows were chosen to be rich in hits. Some 2.1% of all compounds tested hit in one or more screens of this group.

SMILES	PP1 counter	TDP2 inh	PP5 inh	GSTO1 inh	Apaf-1 inh	PP1 confirm	PP5 inh counter
CCc1cc(=O)[nH]c(-n2[nH]c(-c3ccccc3)cc2=O)n1	-1	13	-1	15	1	·	·
O=C(COC(=O)c1ccc([N+](=O)[O-])s1)NCCc1ccccc1	1	·	3	·	33	·	·
Cc1ccc(S(=O)(=O)NCCCc2ccc3c(c2)[C@]2(CCC[C@@H](OCc4ccccc4)[C@@H]2NC(=O)CCc2ccccc2)C(=O)N3Cc2ccccc2)cc1	·	9	·	·	·	·	·
COc1ccc2c(CCN3C(=O)c4ccccc4C3=O)c(-c3c(CCN4C(=O)c5ccccc5C4=O)c4ccccc4n3C(=O)OC(C)(C)C)[nH]c2c1	·	14	·	·	·	·	·
O=C(NCC1CCN(C(=O)C(=O)c2cc3ccccc3o2)CC1)c1ccncc1	·	3	·	·	·	·	·
O=C1CCCN1CCCNc1nc(NCc2ccccc2)nc2ccsc12	·	-8	·	·	·	·	·
O=C(OC12CCCN(C1)/C(=C/c1ccccc1)C2)c1ccc(F)cc1 (centres undefined)	·	-9	·	·	·	·	·
O=C(N/N=C/c1ccncc1)c1ccc(NC(=O)c2cccc(Cl)c2)cc1	12	-10	2	-10	-1	·	·
CCC[C@H]1[C@@H](OC(=O)NCc2cccnc2)CC[C@@]23CCCN2C(=O)CCC[C@@H]13	·	4	·	·	·	·	·
CCCN(C(=O)c1cn(CCC)c2ccccc12)c1ccc(Oc2cccnc2)cc1	·	-14	·	·	·	·	·
Cc1ccc(CNC(=O)c2ccc(N3CCC4(CC3)CC(c3ccccc3)=NO4)c(NC(=O)c3ccco3)c2)cc1	20*	-4	3	-22	6	16*	-2
CC(C)(C)c1ccc(-c2nnc3n2N=C(c2ccc4ccccc4c2)CS3)cc1	·	-1	·	·	·	·	·
Oc1ccc(C=Nc2ccccc2-c2nc3ccccc3[nH]2)c(O)c1	1	0	5	7	-6	·	·
O=C(N/N=C/c1cc(Br)c(O)c(Br)c1)c1cc2c(ccc3ccccc32)o1	·	-4	·	·	30	·	·
CC(=O)c1sc2c(c1OC(=O)c1ccc(Cl)cc1Cl)c(=O)n(-c1ccccc1)c(=S)n2-c1ccccc1	38*	14	-1	-6	9	10	-2
COc1ccc(-c2ccc3c(N)c(C(=O)c4ccc(OC)c(OC)c4)sc3n2)cc1	9	16	2	22	-7	·	·
COC(=O)c1c(-c2ccc(OC)cc2)c2c(c3c4cc(F)ccc4n(S(=O)(=O)c4ccc(C)cc4)c13)C(=O)N(C)C2	·	0	·	·	·	·	·
Nc1cccc(Nc2nc(OC(C(F)(F)F)C(F)(F)F)nc(OC(C(F)(F)F)C(F)(F)F)n2)c1	18*	-10	19*	7	15	16*	15*
Oc1ccccc1Nc1nc(NCc2ccccc2)c2ccccc2n1	19*	-5	3	-7	5	0	3
C=CCN(CC=C)S(=O)(=O)c1ccc(C(=O)Nc2nnc(CSC)o2)cc1	22*	4	0	1	-2	19*	7
Cc1ccc(NC(=O)Cc2ccc(OC(F)F)cc2)c(S(=O)(=O)N2CCOCC2)c1	·	0	·	·	·	·	·
COc1ccc(NC(=O)NNC(=O)c2ccc(-c3ccccc3)cc2)cc1	28*	6	-2	4	10	22*	-6
O=C(NNC(=O)c1cc2cc3ccccc3nc2s1)c1ccc(F)cc1	24*	7	4	-10	-6	7	-6
C#CCOCCOCCOCCNc1nc(N2CCN(C(=O)CCCCCCCCCCNC(=O)[C@@H](CCSC)n3cc(CCO)nn3)CC2)nc(N2CCN(C(=O)CCCCCCCCCCNC(=O)[C@H](CCCN=C(N)N)n3cc(C[C@@H](C)CC)nn3)CC2)n1	49*	·	4	-14	62*	39*	4
Cc1ccc(C)c(CSc2ccc3nnc(-c4ccccn4)n3n2)c1	22*	-4	0	0	12	13	-4
SMILES	PP1 counter	TDP2 inh	PP5 inh	GSTO1 inh	Apaf-1 inh	PP1 confirm	PP5 inh counter
O=C(CSc1nnc(COc2ccccc2)o1)c1ccccc1	2	-1	4	11	12	·	·
c1ccc(-c2ccc(C3=Nn4c(nnc4-c4cc(-c5ccccc5)n[nH]4)SC3)cc2)cc1	30*	11	3	-5	26	33*	3
O=C(Cn1cnc2sc(-c3ccccc3)cc2c1=O)NCc1ccco1	22*	8	0	-2	10	19*	2
Cc1ccccc1-c1cc2nc(C)c(Cl)c(=O)n2[nH]1	-1	-14	1	-6	-20	·	·
Oc1c(C(c2ccccn2)N2CCCCC2)cc(Cl)c2cccnc12 (centres undefined)	75*	-12	5	8	-7	73*	3
CCn1cc(C(=O)NCc2ccco2)c(=O)c2cc(S(=O)(=O)N3CCc4ccccc4C3)ccc21	19*	1	3	-22	16	18*	1
O=C(Nc1ccccc1)Nc1c(-c2ccc(F)cc2)nc2ncccn12	·	14	·	·	·	·	·
O=C(NC(C(=O)N/N=C/c1c2ccccc2cc2ccccc12)c1n[nH]c(=O)c2ccccc12)c1ccccc1 (centres undefined)	18*	-14	4	-55	22	17*	-2
Cc1cc(C)nc(-n2nc(C)c3c(=O)[nH]c(C(F)(F)F)nc32)n1	19*	12	2	-2	1	-6	-6
Cc1c(N=c2scc(-c3ccccc3)n2C)c(=O)n(-c2ccccc2)n1C	0	-10	-1	0	-7	·	·
COc1cnc(-c2ccccn2)nc1Oc1cccc(C(F)(F)F)c1	46*	-2	4	-3	11	46*	1
Cc1cc(C2=NNC(=Nc3ccc(S(=O)(=O)N4CCOCC4)cc3)SC2)c(C)n1C	18*	-2	0	-1	-1	-1	-3
CCCC(=O)NC(c1ccc(C(C)C)cc1)c1ccc2cccnc2c1O (centres undefined)	26*	-8	-2	-2	-10	23*	-1
CC1(C)Cc2c(sc3c2c(=N)n(Cc2ccco2)c(=O)n3CC(=O)Nc2cccc(Cl)c2)CO1	20*	-10	6	-21	13	6	3
Cc1ccc(S(=O)(=O)N2CCOCC2)cc1C(=O)Nc1ccc(S(=O)(=O)Nc2nccs2)cc1	30*	5	0	11	-4	0	-3
COC(=O)C1CN(CCO)CCS(=O)(=O)N1Cc1cn(Cc2ccccc2Br)nn1 (centres undefined)	·	-12	·	·	·	·	·
COc1ccc(OC)c2sc(N(CCCN(C)C)C(=O)c3ccc(S(=O)(=O)N4CCc5ccccc5C4)cc3)nc12	20*	·	3	-4	55*	22*	1
CC(=O)Nc1ccc(S(=O)(=O)N2CCC(NC(=O)C(Cc3ccc(C)cc3)NC(C)=O)CC2)cc1 (centres undefined)	·	9	·	·	4	·	·

Screens (PubChem BioAssay)
